Experimental data as given in ChEMBL document CHEMBL1921704, “Discovery of N-aryl-2-acylindole human glucagon receptor antagonists” (Bioorg Med Chem Lett, 2011).
Blank lines part the entries; values can stand above or below the molecule they belong to. Active and inactive are the calls of the source. No cut-off for these calls is given here.

Columns and labels:
Glucagon receptor [1] = molecular target: T1, Glucagon receptor (Homo sapiens, UniProt P47871); assay: Displacement of [125I]-glucagon from human glucagon receptor expressed in CHO cells after 4 to 12 hrs by scintillation proximity assay; assay type: cell-based
T1 sequence (P47871 whole entry): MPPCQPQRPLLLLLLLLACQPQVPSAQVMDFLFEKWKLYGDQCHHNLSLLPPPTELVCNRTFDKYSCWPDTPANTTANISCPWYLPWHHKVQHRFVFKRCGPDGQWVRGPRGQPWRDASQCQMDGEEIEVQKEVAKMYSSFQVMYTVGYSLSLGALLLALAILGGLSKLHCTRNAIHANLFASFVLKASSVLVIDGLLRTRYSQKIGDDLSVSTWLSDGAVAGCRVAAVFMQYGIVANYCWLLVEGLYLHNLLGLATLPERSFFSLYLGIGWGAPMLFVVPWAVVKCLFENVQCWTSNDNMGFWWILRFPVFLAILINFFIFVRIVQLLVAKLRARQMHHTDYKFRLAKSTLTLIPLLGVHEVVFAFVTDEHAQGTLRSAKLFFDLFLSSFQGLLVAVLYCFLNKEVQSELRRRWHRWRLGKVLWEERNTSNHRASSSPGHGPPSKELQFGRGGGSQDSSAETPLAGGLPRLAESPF
Summary of the method: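 Scintillation proximity assay on membranes from CHO cells expressing hGCGR, measuring inhibition of ¹²⁵I-labelled glucagon binding. IC50 reported as the average rounded to two significant figures, with standard error of the mean when more than one measurement was made.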

Glucagon receptor [2] = molecular target: T1, Glucagon receptor; assay: Antagonist activity at human glucagon receptor expressed in CHO cells assessed as inhibition of forskolin/glucagon-induced cAMP production preincubated for 30 mins before glucagon challenge measured after 30 mins using [125I]-cAMP by liquid scintillation counting; assay type: functional, cell-based
Summary of the method: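 Glucagon-induced cAMP production measured in CHO cells transfected with hGCGR. IC50 reported as the average rounded to two significant figures, with SEM when measured more than once.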

[3] = Half life in rat at 1 mg/kg, iv and 2 mg/kg, po; assay type: ADME, organism-based; settings: in vivo
Summary of the method: (§1)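 Rat PK with dosing at 1 mg/kg IV and 2 mg/kg PO, vehicle DMSO/water/PEG400 15:35:55. Parameters were plasma clearance, Vd, t1/2, dose-normalised PO AUC and Cmax, and %F.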

[4] = Volume of distribution in rat at 1 mg/kg, iv and 2 mg/kg, po; assay type: ADME, organism-based; settings: in vivo; summary of the method: as §1
Rattus norvegicus [5] = assay: Dose normalised AUC in rat at 2 mg/kg, po; assay type: ADME, organism-based; design: dose 2 mg/kg, route oral; settings: in vivo; summary of the method: as §1
Rattus norvegicus [6] = assay: Dose normalised Cmax in rat at 1 mg/kg, iv and 2 mg/kg, po; assay type: ADME, organism-based; settings: in vivo; summary of the method: as §1
[7] = Oral bioavailability in rat at 2 mg/kg; assay type: ADME, organism-based; settings: in vivo; summary of the method: as §1
[8] = Plasma clearance in rat at 1 mg/kg, iv and 2 mg/kg, po; assay type: ADME, organism-based; summary of the method: as §1
[9] = Plasma clearance in dog at 0.5 mg/kg, iv and 2 mg/kg, po; assay type: ADME, organism-based, Canis lupus familiaris
[10] = Half life in dog at 0.5 mg/kg, iv and 2 mg/kg, po; assay type: ADME, organism-based, Canis lupus familiaris; settings: in vivo
Mus musculus [11] = assay: Antidiabetic activity in human glucagon receptor transgenic mouse assessed as inhibition of glucagon-induced glucose excursion at 30 mg/kg, po administered 60 mins after glucagon challenge by glucometry; assay type: functional, organism-based; design: dose 30 mg/kg; settings: in the assay text read “60 mins before glucagon challenge” for “60 mins after glucagon challenge”
Summary of the method: (§2)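 Oral dosing to mice expressing human glucagon receptor, followed 60 min later by IP glucagon injection. Read-out was the glucagon-induced blood glucose excursion.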

Plasma = assay: Protein binding in Sprague-Dawley rat plasma at 20 mg/kg, po after 2 to 24 hrs; assay type: ADME, organism-based; design: dose 20 mg/kg, route oral; settings: in vivo
Summary of the method: (§3)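 Radiolabelled analog given orally at 20 mg/kg to Sprague-Dawley rats. Irreversible binding to plasma and liver proteins measured at 2, 6 and 24 h post dose.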

[12] = Chemical stability of the compound in 1:1 mixtures of dioxane and buffered solutions at pH 2 to pH 10 assessed as racemization at 40 degree celsius after 24 hrs by chiral HPLC analysis; assay type: physicochemical; settings: buffer, pH 2, 24 h
[13] = Volume of distribution in dog at 0.5 mg/kg, iv and 2 mg/kg, po; assay type: ADME, organism-based, Canis lupus familiaris; settings: in vivo
Liver microsomes [14] = assay: Protein binding in human liver microsomes at 10 uM after 60 mins; assay type: ADME, Microsome; settings: 1 h
Summary of the method: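 Tritium-labelled analog incubated with human and rat liver microsomes for 60 min at 37 °C, then irreversible protein binding measured.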

[15] = molecular target: Glucagon-like peptide 1 receptor (Homo sapiens, UniProt P43220); assay: Antagonist activity at human GLP1 receptor assessed as inhibition of cAMP production; assay type: functional
Sequence of Glucagon-like peptide 1 receptor (P43220 whole entry): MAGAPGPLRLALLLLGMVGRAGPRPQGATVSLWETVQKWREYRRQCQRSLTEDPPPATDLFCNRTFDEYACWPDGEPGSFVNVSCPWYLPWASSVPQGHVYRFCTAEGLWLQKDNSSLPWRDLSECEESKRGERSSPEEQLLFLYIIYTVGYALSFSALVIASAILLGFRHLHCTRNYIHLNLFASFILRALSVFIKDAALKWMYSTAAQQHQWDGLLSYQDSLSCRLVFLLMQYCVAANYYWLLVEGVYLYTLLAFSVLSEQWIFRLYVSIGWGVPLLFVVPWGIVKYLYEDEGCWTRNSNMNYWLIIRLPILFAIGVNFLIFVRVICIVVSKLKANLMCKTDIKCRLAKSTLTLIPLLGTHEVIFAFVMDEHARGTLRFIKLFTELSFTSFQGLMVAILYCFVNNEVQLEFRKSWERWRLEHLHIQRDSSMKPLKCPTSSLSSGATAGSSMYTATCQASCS

[16] = Oral bioavailability in dog at 2 mg/kg; assay type: ADME, organism-based, Canis lupus familiaris; settings: in vivo
[17] = molecular target: T2, Gastric inhibitory polypeptide receptor (Homo sapiens, UniProt P48546); assay: Antagonist activity at human GIP receptor assessed as inhibition of cAMP production; assay type: functional
T2 sequence (P48546 whole entry): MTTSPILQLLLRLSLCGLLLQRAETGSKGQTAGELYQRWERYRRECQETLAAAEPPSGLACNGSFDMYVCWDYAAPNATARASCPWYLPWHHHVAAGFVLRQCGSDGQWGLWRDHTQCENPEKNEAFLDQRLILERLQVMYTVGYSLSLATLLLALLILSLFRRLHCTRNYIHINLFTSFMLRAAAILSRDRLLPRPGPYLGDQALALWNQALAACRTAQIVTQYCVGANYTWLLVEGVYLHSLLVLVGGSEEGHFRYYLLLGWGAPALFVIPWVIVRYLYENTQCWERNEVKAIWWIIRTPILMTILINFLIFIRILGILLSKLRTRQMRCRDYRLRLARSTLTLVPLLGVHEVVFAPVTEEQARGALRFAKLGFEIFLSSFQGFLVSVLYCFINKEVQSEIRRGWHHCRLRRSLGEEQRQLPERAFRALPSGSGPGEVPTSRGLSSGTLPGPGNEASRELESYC

Mus musculus [18] = assay: Antidiabetic activity in human glucagon receptor transgenic mouse assessed as inhibition of glucagon-induced glucose excursion at 3 mg/kg, po administered 60 mins after glucagon challenge by glucometry; assay type: functional, organism-based; design: dose 3 mg/kg; settings: in the assay text read “60 mins before glucagon challenge” for “60 mins after glucagon challenge”; summary of the method: as §2
Canis familiaris [19] = assay: Dose normalised Cmax in dog at 0.5 mg/kg, iv and 2 mg/kg, po; assay type: ADME, organism-based, Canis lupus familiaris; settings: in vivo
Rattus norvegicus [20] = assay: Stability of the compound in bile duct cannulated rat assessed as racemization at 2 mg/kg, iv by chiral HPLC analysis; assay type: ADME, organism-based; design: dose 2 mg/kg, route intravenous; settings: in vivo
Summary of the method: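 Radiolabelled compound given IV at 2 mg/kg to bile-duct-cannulated rats. Excreted parent compound analysed by chiral HPLC for racemization.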

Canis familiaris [21] = assay: Dose normalised AUC in dog at 2 mg/kg, po; assay type: ADME, organism-based, Canis lupus familiaris; design: dose 2 mg/kg, route oral; settings: in vivo
Rattus norvegicus [22] = assay: Toxicity in rat assessed as tolerability at 100 mg/kg/day after 8 days; assay type: organism-based; settings: in vivo, 192 h
Liver microsomes [23] = assay: Stability of the compound in human liver microsomes assessed as racemization at 10 uM after 60 mins by chiral HPLC analysis; assay type: ADME, Microsome; settings: 1 h
Mus musculus [24] = assay: Antidiabetic activity in human glucagon receptor transgenic mouse assessed as inhibition of glucagon-induced glucose excursion at 10 mg/kg, po administered 60 mins after glucagon challenge by glucometry; assay type: functional, organism-based; design: dose 10 mg/kg; settings: in the assay text read “60 mins before glucagon challenge” for “60 mins after glucagon challenge”; summary of the method: as §2
Mus musculus [25] = assay: Antidiabetic activity in human glucagon receptor transgenic ob/ob mouse hyperglycemic model assessed as reduction in ambient glucose level at 1 mg/kg, po over 6 hrs period; assay type: functional, organism-based; design: dose 1 mg/kg
Summary of the method: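 Model was transgenic ob/ob/hGCGR diabetic mice. Ambient glucose was followed over 6 h after a single oral dose.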

Cytochrome P450 2C9 = Cytochrome P450 2C9 (Homo sapiens, UniProt P11712); assay: Inhibition of CYP2C9; assay type: ADME
Sequence of Cytochrome P450 2C9 (P11712 whole entry): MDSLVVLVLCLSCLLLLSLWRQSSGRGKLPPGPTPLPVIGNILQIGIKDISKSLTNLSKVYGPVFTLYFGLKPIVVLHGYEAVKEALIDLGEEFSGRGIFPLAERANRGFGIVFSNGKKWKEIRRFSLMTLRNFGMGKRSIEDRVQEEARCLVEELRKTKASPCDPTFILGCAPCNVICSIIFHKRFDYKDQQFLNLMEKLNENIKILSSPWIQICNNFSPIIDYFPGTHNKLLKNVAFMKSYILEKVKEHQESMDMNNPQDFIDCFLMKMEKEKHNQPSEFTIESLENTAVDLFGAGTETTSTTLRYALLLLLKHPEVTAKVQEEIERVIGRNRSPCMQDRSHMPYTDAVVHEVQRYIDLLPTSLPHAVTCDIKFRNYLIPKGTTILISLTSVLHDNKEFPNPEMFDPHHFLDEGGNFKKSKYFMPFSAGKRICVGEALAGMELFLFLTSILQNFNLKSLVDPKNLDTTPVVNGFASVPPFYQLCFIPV

Liver = assay: Protein binding in Sprague-Dawley rat liver at 20 mg/kg, po after 2 to 24 hrs; assay type: ADME, organism-based; design: dose 20 mg/kg, route oral; settings: in vivo; summary of the method: as §3
Cytochrome P450 3A4 = Cytochrome P450 3A4 (Homo sapiens, UniProt P08684); assay: Inhibition of CYP3A4; assay type: ADME
Sequence of Cytochrome P450 3A4 (P08684 whole entry): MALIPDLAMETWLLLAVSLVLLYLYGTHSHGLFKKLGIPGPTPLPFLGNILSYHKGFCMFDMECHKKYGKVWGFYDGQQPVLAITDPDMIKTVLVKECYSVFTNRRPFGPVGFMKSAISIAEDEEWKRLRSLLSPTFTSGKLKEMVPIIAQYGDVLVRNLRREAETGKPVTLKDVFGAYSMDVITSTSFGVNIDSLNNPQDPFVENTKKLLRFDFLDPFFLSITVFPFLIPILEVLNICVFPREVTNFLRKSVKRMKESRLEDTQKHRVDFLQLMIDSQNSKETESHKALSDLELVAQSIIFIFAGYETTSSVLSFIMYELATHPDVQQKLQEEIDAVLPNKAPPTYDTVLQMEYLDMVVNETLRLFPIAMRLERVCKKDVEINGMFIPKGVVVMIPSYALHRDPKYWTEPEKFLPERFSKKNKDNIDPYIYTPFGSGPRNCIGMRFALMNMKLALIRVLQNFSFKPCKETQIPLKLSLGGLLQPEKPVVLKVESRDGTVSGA

Cytochrome P450 2D6 = Cytochrome P450 2D6 (Homo sapiens, UniProt P10635); assay: Inhibition of CYP2D6; assay type: ADME
Sequence of Cytochrome P450 2D6 (P10635 whole entry): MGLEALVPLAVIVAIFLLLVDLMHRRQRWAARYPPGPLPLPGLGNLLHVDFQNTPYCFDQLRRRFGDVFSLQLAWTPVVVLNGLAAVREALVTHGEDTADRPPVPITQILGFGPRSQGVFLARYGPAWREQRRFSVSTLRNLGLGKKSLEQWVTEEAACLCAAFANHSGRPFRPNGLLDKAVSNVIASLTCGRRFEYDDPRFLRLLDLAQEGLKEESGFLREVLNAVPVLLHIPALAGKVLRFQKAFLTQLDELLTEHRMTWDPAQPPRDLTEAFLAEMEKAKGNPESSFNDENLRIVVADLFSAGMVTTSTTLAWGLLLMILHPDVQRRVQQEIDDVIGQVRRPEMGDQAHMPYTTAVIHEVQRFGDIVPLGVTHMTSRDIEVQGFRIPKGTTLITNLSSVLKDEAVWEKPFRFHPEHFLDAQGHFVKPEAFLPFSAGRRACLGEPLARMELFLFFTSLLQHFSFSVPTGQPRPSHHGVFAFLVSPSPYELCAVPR

SMILES: CCCCC[C@@H](Cc1ccc(C(=O)NCCC(=O)O)cc1)C(=O)c1cc2cc(OC)ccc2n1-c1cccc(C(F)(F)F)c1
IC50 (Glucagon receptor [1]): 26 nM
IC50 (Glucagon receptor [2]): 35 nM

SMILES: CCCC(Cc1ccc(C(=O)NCCC(=O)O)cc1)C(=O)c1cc2cc(Cl)ccc2n1-c1cc(C)cc(C)c1 (single isomer, unassigned)
IC50 (Glucagon receptor [1]): 120 nM

SMILES: CCCCC[C@@H](Cc1ccc(C(=O)NCCC(=O)O)cc1)C(=O)c1cc2cc(C(F)(F)F)ccc2n1-c1cccc(C(F)(F)F)c1
IC50 (Glucagon receptor [1]): 16 nM
IC50 (Glucagon receptor [2]): 44 nM

SMILES: CCCC(Cc1ccc(C(=O)NCCC(=O)O)cc1)C(=O)c1cc2cc(Cl)ccc2n1-c1ccc2cc(OC)ccc2c1 (single isomer, unassigned)
IC50 (Glucagon receptor [1]): 34 nM
IC50 (Glucagon receptor [2]): 95 nM

SMILES: CCCC(Cc1ccc(C(=O)NCCC(=O)O)cc1)C(=O)c1cc2cc(Cl)ccc2n1-c1ccc2c(c1)OCCO2 (single isomer, unassigned)
IC50 (Glucagon receptor [1]): 28 nM
IC50 (Glucagon receptor [2]): 49 nM

SMILES: CCCCC[C@@H](Cc1ccc(C(=O)NCCC(=O)O)cc1)C(=O)c1cc2cc(C)ccc2n1-c1cccc(C(F)(F)F)c1
IC50 (Glucagon receptor [1]): 12 nM
IC50 (Glucagon receptor [2]): 24 nM

More lines, main results first:

IC50 (Glucagon receptor [1]): 17 nM
IC50 (Glucagon receptor [2]): 36 nM
SMILES: CC(C)CC[C@@H](Cc1ccc(C(=O)NCCC(=O)O)cc1)C(=O)c1cc2cc(Cl)ccc2n1-c1cccc(C(F)(F)F)c1

half-life [3]: 1.7 h
Vd [4]: 1.5 L/kg
AUC/dose (Rattus norvegicus [5]): 0.85 µM·h
Cmax/dose (Rattus norvegicus [6]): 250 nM
IC50 (Glucagon receptor [1]): 17 nM
IC50 (Glucagon receptor [2]): 55 nM
bioavailability [7]: 42%
clearance [8]: 14.2 mL/min/kg
SMILES: CCC[C@@H](Cc1ccc(C(=O)NCCC(=O)O)cc1)C(=O)c1cc2cc(Cl)ccc2n1-c1cccc(C(F)(F)F)c1

IC50 (Glucagon receptor [1]): 450 nM
SMILES: CCC[C@H](Cc1ccc(C(=O)NCCC(=O)O)cc1)C(=O)c1cc2cc(Cl)ccc2n1-c1cccc(C(F)(F)F)n1

IC50 (Glucagon receptor [1]): 58 nM
IC50 (Glucagon receptor [2]): 718 nM
SMILES: CCCC(Cc1ccc(C(=O)NCCC(=O)O)cc1)C(=O)c1cc2cc(Cl)ccc2n1-c1cnc2ccccc2c1 (single isomer, unassigned)

IC50 (Glucagon receptor [1]): 31 nM
IC50 (Glucagon receptor [2]): 30 nM
SMILES: CCCC(Cc1ccc(C(=O)NCCC(=O)O)cc1)C(=O)c1cc2cc(Cl)ccc2n1-c1ccc(C(F)(F)F)cc1 (single isomer, unassigned)

half-life [3]: 1.9 h
clearance [9]: 3.8 mL/min/kg
half-life [10]: 2.7 h
PPB (Plasma): Not Active
Stability [12]: Stable
Vd [13]: 0.32 L/kg
PB (Liver microsomes [14]): Not Active
IC50 [15]: > 10000 nM
Vd [4]: 0.98 L/kg
AUC/dose (Rattus norvegicus [5]): 1.46 µM·h
Cmax/dose (Rattus norvegicus [6]): 330 nM
bioavailability [16]: 60%
IC50 [17]: 1400 nM
Cmax/dose (Canis familiaris [19]): 840 nM
Stability (Rattus norvegicus [20]): Stable
AUC/dose (Canis familiaris [21]): 4.2 µM·h
IC50 (Glucagon receptor [1]): 10 nM
Stability (Liver microsomes [23]): Stable
IC50 (Cytochrome P450 2C9): > 11000 nM
IC50 (Glucagon receptor [2]): 12 nM
PB (Liver): Not Active
bioavailability [7]: 33%
clearance [8]: 6.8 mL/min/kg
IC50 (Cytochrome P450 3A4): > 11000 nM
IC50 (Cytochrome P450 2D6): > 11000 nM
SMILES: CCCCC[C@@H](Cc1ccc(C(=O)NCCC(=O)O)cc1)C(=O)c1cc2cc(Cl)ccc2n1-c1cccc(C(F)(F)F)c1
Activity (Mus musculus [11]): Active
Activity (Mus musculus [18]): Active
Activity (Rattus norvegicus [22]): Non-toxic
Activity (Mus musculus [24]): Active
Activity (Mus musculus [25]): Active

IC50 (Glucagon receptor [1]): 32 nM
IC50 (Glucagon receptor [2]): 100 nM
SMILES: CCCC(Cc1ccc(C(=O)NCCC(=O)O)cc1)C(=O)c1cc2cc(Cl)ccc2n1-c1ccc(Cl)cc1 (single isomer, unassigned)
